Rows were chosen to be rich in hits. Some 3.6% of all compounds tested hit in one or more screens of this group.
ATG4B inhibitor: blocks human ATG4B protease cleavage of LC3 substrate. Q9Y4P1. ATG4B cleavage of LC3-PLA2, NBD-HPC fluorescence, 1 h. inhibition, % at 8.33 µM. 340,000 compounds, 0.51% hits. AID 504462; in the data active means inhibition above about 40%
Target sequence (Q9Y4P1 whole entry, looked up): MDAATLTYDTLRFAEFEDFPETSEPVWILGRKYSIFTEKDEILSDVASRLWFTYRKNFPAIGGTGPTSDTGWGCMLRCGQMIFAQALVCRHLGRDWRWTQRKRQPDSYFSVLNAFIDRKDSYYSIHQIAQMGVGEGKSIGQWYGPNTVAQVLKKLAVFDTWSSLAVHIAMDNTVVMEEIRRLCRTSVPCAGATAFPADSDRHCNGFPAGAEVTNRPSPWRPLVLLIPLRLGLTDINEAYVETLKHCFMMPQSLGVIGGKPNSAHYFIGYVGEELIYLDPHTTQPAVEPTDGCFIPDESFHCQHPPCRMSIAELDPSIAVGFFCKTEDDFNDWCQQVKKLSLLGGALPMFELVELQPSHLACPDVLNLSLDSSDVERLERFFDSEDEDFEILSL
SENP1 inh: blocks the human SENP1 SUMO protease catalytic domain; Q9P0U3; recombinant SENP1 catalytic domain, CyPet-SUMO1-YPet FRET cleavage; inhibition, % at 10 µM; 360,000 compounds, 0.21% hits; AID 624204;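 active means inhibition at least 30% at 10 µM, raw YFP signal under a set limit, fluorescence ratio 0.5 to 1.5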;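 further: 0% = enzyme with DMSO and 100% = no enzyme wells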
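Test system: human SENP1 catalytic domain; medium: Tris pH 8 buffer plus EDTA, NaCl, BME, BSA, NP40, catalase; incubation: 50 min reaction at room temperature; technique: FRET, CFP and YFP emission; controls: no-enzyme low control and enzyme-plus-DMSO high control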
NadD block: NadD (S. aureus) enzyme inhibition | purified NadD enzyme, colorimetric absorbance read-out | AID 602399 | 360,000 compounds, 0.78% hits | inhibition, % at 20 µM; in the data active means inhibition above about 26%
NR3A LBD binder: modulators (binders) of human NR3A ligand-binding domain. Tm shift relative to glycine control, % at 25 µM. NR3A LBD differential scanning fluorimetry, Tm shift; 0% = protein alone, 100% = glycine-bound protein. 340,000 compounds, 2.5% hits;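 active means melting temperature shift of at least 10% of the positive control shift, at one fixed dose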
UCH37 inh: blocks the human deubiquitinase UCH37. purified proteasome/UCH37, Ub-AMC cleavage fluorescence. inhibition, % (concentration not given with the values). 330,000 compounds, 0.33% hits. AID 588478;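 active means mean inhibition over replicate wells above about 20%, limit read from the data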;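 further: 0% = compound-free wells with enzyme and 100% = wells lacking proteasome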
Target sequence (Q9Y5K5 whole entry, looked up): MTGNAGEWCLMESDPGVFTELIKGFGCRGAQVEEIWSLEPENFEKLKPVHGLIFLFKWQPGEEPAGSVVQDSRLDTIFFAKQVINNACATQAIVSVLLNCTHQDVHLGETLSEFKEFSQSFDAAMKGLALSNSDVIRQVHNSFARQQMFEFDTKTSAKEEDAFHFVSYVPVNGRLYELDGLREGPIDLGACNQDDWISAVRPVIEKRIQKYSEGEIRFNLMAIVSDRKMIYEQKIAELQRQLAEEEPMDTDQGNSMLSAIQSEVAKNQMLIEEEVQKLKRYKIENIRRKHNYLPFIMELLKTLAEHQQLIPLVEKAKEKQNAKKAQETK
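Assay system: Proteasome-bound UCH37. Buffer or medium: pH 7.4 Tris-HCl (50 mM) with ovalbumin, ATP-MgCl2, DTT. Incubation: 30 min preincubation with enzyme, 25 min cleavage at room temperature. Measured by: fluorescence, ex 355 nm, em 460 nm. Read-out basis: percent inhibition. Control set: wells without proteasome as full block, compound-free enzyme plus substrate as uninhibited.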
* = called active by the depositor; i = inactive; . = no result shown.

SMILES | ATG4B inhibitor | SENP1 inh | NadD block | NR3A LBD binder | UCH37 inh
CC(=O)Nc1cccc(NC(=O)Nc2ccc(C(C)=O)cc2)c1 | 5.6 | 3.2 | -0.9 | 13.3* | 5.0
O=C(CC1SC(=Nc2ccccc2)N(CCc2c[nH]c3ccccc23)C1=O)Nc1ccccc1F (stereo not given) | 16.8 | -9.1 | 19.5 | 20.7* | 3.5
Oc1cc(CNCc2ccccc2)c(O)cc1CNCc1ccccc1 | 7.1 | 10.2 | 57.3* | 1.5 | 3.0
Cc1cc2nc(-c3ccccc3O)[nH]c2cc1C | 4.0 | -62.9 | 4.8 | 26.7* | -210.6
COc1ccc(-c2cc(=O)oc3c(O)c(O)ccc23)cc1 | -4.5 | 14.1 | -0.1 | 28.7* | 4.2
COc1ccccc1N1CCN(C2=Nc3cccc4cccc2c34)CC1 | -10.0 | 94.6* | -2.7 | 0.6 | 4.4
CCCCN(C(=O)CSc1nn(-c2ccc(F)cc2)c(=S)s1)c1c(N)n(CCCC)c(=O)[nH]c1=O | -5.0 | -72.7 | -7.5 | -4.4 | -1.7
O=C(CNc1cccc2ccccc12)NN=Cc1ccc(OC(=O)/C=C/c2ccco2)cc1 | . | . | . | . | 4.5
CC(=O)c1ccc(NC(=O)Nc2ccc(Cl)cc2)cc1 | -11.8 | 1.2 | 0.3 | 30.9* | -0.7
COc1ccc(C2C=C(c3ccc(Br)cc3)Nc3nc(N4C(=O)CCC4=O)nn32)cc1 (stereo not given) | -8.5 | -18.3 | 11.5 | 13.2* | -196.2
CCOC(=O)c1sc(NC(=O)CSc2n[nH]c(-c3ccccc3)n2)c(C#N)c1C | -6.5 | -15.0 | 7.7 | 26.8* | .
Cc1cccc(NN=C(C(N)=O)C2=NC(C)(C)Cc3ccccc32)c1 | . | . | . | . | 6.1
C(=Nn1cnnc1)c1cccc2ccccc12 | . | . | . | . | -5.6
O=C(NN=Cc1oc(O)c2ccccc12)c1ccccc1O | . | . | . | . | 10.7
Cc1nc(S(=O)(=O)c2ccc(Cl)cc2)c(NCc2ccccc2)o1 | -5.5 | 1.9 | -4.9 | 1.4 | .
O=C(NN=Cc1c(Cl)[nH]c2ccccc12)c1ccc2c(c1)OCCO2 | . | . | . | . | 0.8
NC(=O)c1cccc2c1-c1ccccc1C2=NNC(N)=S | . | . | . | . | 15.5
O=C(CN1CCN(S(=O)(=O)c2ccc(Br)cc2)CC1)NN=Cc1cccs1 | . | . | . | . | 2.9
C=CCNC1=C(Cl)C(=O)c2ccccc2C1=O | -2.1 | -3.7 | 0.0 | -1.4 | 14.7
O=C(N/N=C\c1c(O)ccc2ccccc12)c1ccc(S(=O)(=O)N2CCCCC2)cc1 | 3.6 | -25.3 | 45.7* | -3.6 | .
O=c1c2c(-c3ccccc3)csc2ncn1N=Cc1c2ccccc2cc2ccccc12 | . | . | . | . | 3.6
Cc1cc(C)cc(NC(=O)Nc2ccc(NC(=O)c3ccccc3O)cc2)c1 | -1.4 | 1.6 | 1.0 | 24.9* | -1.1
COc1ccc(NC(=O)c2ccc(CNS(=O)(=O)c3cccc(OC)c3)cc2)cc1 | -14.1 | 2.6 | -5.4 | -9.7 | 2.2
Cc1ccc(NC(=S)C2=C(O)c3ccccc3N(C)S2(=O)=O)cc1 | -2.3 | -4.7 | -3.2 | 0.3 | 20.9*
N=C1/C(=C\c2ccc(SCc3ccccc3)o2)C(=O)N=C2SC(CC(=O)N3CCOCC3)=NN12 | 21.0 | -66.3 | 18.8 | -3.3 | 11.3
SMILES | ATG4B inhibitor | SENP1 inh | NadD block | NR3A LBD binder | UCH37 inh
COc1ccc(NC(=O)c2ccc(S(=O)(=O)NCc3cccnc3)cc2)cc1 | -4.9 | -1.9 | 1.6 | -21.1 | -2.1
Cc1cc(=O)[nH]c(-c2ccccc2O)n1 | 11.8 | -2.9 | -6.8 | 1.0 | -19.7
CCCn1c(N=Cc2ccc3c(c2)OCO3)nc2ccccc21 | . | . | . | . | 3.4
CN1c2ccccc2C(O)=C(C(=S)Nc2ccc(F)c(Cl)c2)S1(=O)=O | 22.8 | -3.0 | 5.7 | 26.7* | 14.0
O=C(Cc1nc(=O)c2ccccc2s1)Nc1ccccc1 | -5.3 | -11.3 | 7.4 | 18.0* | -3.7
CC(=O)c1c(C)[nH]c(C(=O)CN2C(=O)NC(C)(c3ccc4c(c3)OCCO4)C2=O)c1C (stereo not given) | 5.9 | -2.6 | 4.1 | 31.9* | 0.5
OC(c1ccc(F)cc1)c1nc(-c2ccncc2)cs1 (stereo not given) | . | -0.9 | -1.8 | . | .
O=[N+]([O-])c1ccc(Cl)c(C=NN2CCN(c3ccccc3)CC2)c1 | . | . | . | . | 1.3
Cc1cc(/C=C2/SC(=S)N(c3cccc(Cl)c3)C2=O)c(C)n1-c1cccnc1 | -7.2 | -21.0 | 29.6* | 3.5 | 5.8
CCOc1ccc(CCNC(=O)c2ccc3c(=O)[nH]c4c(C(=O)NC(C)C)sc(=S)n4c3c2)cc1 | -1.3 | 48.1* | 29.9 | -1.4 | 15.1
COc1cc(/C=C2\SC(=Nc3ccccc3)NC2=O)cc(Cl)c1O | -6.9 | -21.2 | 13.7 | 12.5* | 9.2
Fc1ccc(-c2csc(-c3ccncc3)n2)cc1 | -3.7 | 0.9 | -0.9 | 25.7* | -20.1
CN(C(=O)C12CC3CC(CC(C3)C1)C2)C1(C)CCS(=O)(=O)C1 (stereo not given) | -17.8 | 0.4 | -4.7 | 2.6 | 30.1*
O=C(CSC1=NS(=O)(=O)c2cc(Cl)ccc2N1)c1ccc(Cl)cc1 | -6.1 | 1.5 | 1.1 | 11.9* | 3.1
Cc1ccc(NS(=O)(=O)c2ccc(NC(=O)c3cccc(NC(=O)C(C)C)c3)cc2)cc1 | -20.8 | -1.7 | 5.5 | 18.4* | -1.3
Cc1cccc(C=NNC(=O)c2ccncc2)n1 | . | . | . | . | 3.1
C[C@H](NC(=O)c1[nH]cnc1C(=O)Nc1cccc(Cl)c1)c1ccccc1 | -9.5 | 2.5 | 1.2 | 5.8 | -8.5
S=c1[nH]nc(-c2ccccn2)n1N=Cc1ccccc1 | . | . | . | . | 1.9
O=C(CCC(=O)Nc1ccc(Br)cc1)N/N=C/c1ccccc1O | -7.9 | -6.9 | -4.6 | -14.4 | .
NNC(=O)c1cc(-c2ccc(O)cc2)nc2ccc(Br)cc12 | 6.5 | 2.4 | -6.2 | 10.8* | 5.3
COc1ccccc1NS(=O)(=O)c1cc(NC(=O)c2ccc(Cl)nc2)ccc1Cl | -13.4 | 0.0 | 3.8 | 16.1* | 3.8
CCOc1ccc(-c2c(C(=O)NN=Cc3ccoc3)nnn2-c2nonc2N)cc1 | . | . | . | . | 2.1
Cc1ncc(CO)c(/C=N/NC(=S)Nc2ccc(Cl)c(Cl)c2)c1O | -0.9 | -24.9 | 4.1 | 23.0* | .
COc1ccc(-n2nc3ccc(N)cc3n2)cc1Cl | -0.8 | -25.1 | 4.5 | -6.1 | i
FC(F)(F)c1cccc(NC(=S)NCc2ccc(Cl)cc2)c1 | 13.9 | 2.0 | -8.1 | 20.2* | 6.4
Cc1ccccc1NN=Cc1ccc(C#N)cc1 | . | . | . | . | 1.6
O=C(NN=Cc1cc2ccccc2nc1Cl)/C(=C/c1cccs1)NC(=O)c1ccccc1 | . | . | . | . | -5.4
O=S(=O)(c1cccc(-c2nc3n(n2)Cc2ccccc2-3)c1)N1CCCCC1 | 20.5 | 3.6 | -0.3 | -13.8 | 1.1
CN(C)S(=O)(=O)c1cccc(NC(=S)NC(=O)c2ccco2)c1 | 3.6 | 0.5 | -2.8 | 2.2 | -0.6
COc1cc([N+](=O)[O-])cc(C=NNC(=O)C(C)Nc2cccc3ccccc23)c1O (stereo not given) | . | . | . | . | 1.4
